Measured values as given in ChEMBL document CHEMBL1671740, “Increased temperature enhances the antimicrobial effects of daptomycin, vancomycin, tigecycline, fosfomycin, and cefamandole on staphylococcal biofilms” (2010).
Values after ≈ are worked out from the molar mass of the structure shown. Active and inactive are the calls of the source. No cut-off for these calls is given here.

How the values were obtained:
Assay type in all cases: functional
[1] = test system: Staphylococcus aureus; test: Antimicrobial activity against Staphylococcus aureus ATCC 29213 administered as powder at 45 degC after 24 hrs; conditions: ATCC 29213, 24 h
Outline: (§1)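 Antimicrobials, as powder or in solution as used for MIC testing, held at 45°C for 1 and 24 h in three independent experiments. MICs were then determined by the CLSI microtiter plate method in cation-adjusted Mueller-Hinton medium, with MHB containing 50 μg/ml calcium for daptomycin. Values are median (range) […] in mg/liter.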

[2] = test system: Staphylococcus epidermidis; test: Antimicrobial activity against Staphylococcus epidermidis DSM3269 by […]
[3] = test system: Staphylococcus; test: Antimicrobial activity against coagulase-negative Staphylococcus isolated from human preoperative skin by […]
[4] = test system: Staphylococcus aureus; test: Antimicrobial activity against Staphylococcus aureus ATCC 29213 by […]
[5] = test system: Staphylococcus; test: Antimicrobial activity against Staphylococcus isolates biofilms assessed as decrease in bacterial load at 25 mg/litre at ambient temperature of 45 degC after 24 hrs relative to baseline
Outline: (§2)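 24-h static biofilms of the staphylococcal isolates were exposed to drug for 24 h at 35, 40 or 45°C. Biofilms were not fixed but scraped off and resuspended in MHB, then serially diluted and 0.1 ml plated on blood agar, read after 48 h at 35°C in ambient air. Done in duplicate as mean log10 CFU/ml; log reduction was taken versus untreated biofilm.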

[6] = test system: Staphylococcus; test: Antimicrobial activity against Staphylococcus isolates biofilms assessed as decrease in bacterial load at 100 mg/litre at ambient temperature of 40 degC after 24 hrs relative to baseline; outline: as §2
[7] = test system: Staphylococcus epidermidis; test: Antimicrobial activity against Staphylococcus epidermidis isolate KO8 isolated from healthy human skin by […]
[8] = test system: Staphylococcus aureus; test: Antimicrobial activity against Staphylococcus aureus isolated from human prosthetic joint infection site by […]
[9] = test system: Staphylococcus aureus; test: Antimicrobial activity against Staphylococcus aureus isolated from human preoperative skin by […]
[10] = test system: Staphylococcus epidermidis; test: Antimicrobial activity against Staphylococcus epidermidis isolate OR1 treated in solution at 45 degC after 24 hrs; conditions: isolate OR1, 24 h; outline: as §1
[11] = test system: Staphylococcus; test: Antimicrobial activity against coagulase-negative Staphylococcus isolated from human prosthetic joint infection site by […]
[12] = test system: Staphylococcus; test: Antimicrobial activity against Staphylococcus isolates biofilms assessed as decrease in bacterial load at 100 mg/litre at ambient temperature of 45 degC after 24 hrs relative to baseline; outline: as §2
[13] = test system: Staphylococcus; test: Antimicrobial activity against Staphylococcus isolates biofilms assessed as decrease in bacterial load at 100 mg/litre at ambient temperature of 35 degC after 24 hrs relative to baseline; outline: as §2
[14] = test system: Staphylococcus; test: Antimicrobial activity against Staphylococcus isolates biofilms assessed as change in optical density ratio of biofilms at 500 mg/litre at ambient temperature of 45 degC after 24 hrs relative to baseline
Outline: (§3)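 Static microtiter biofilms of 34 clinical S. aureus and CoNS isolates from orthopedic implant infections or preoperative skin, plus reference strains. Inoculum was McFarland 0.5 diluted 1:100 in calcium-supplemented MHB, grown 24 h at 35°C in ambient air. Established biofilms were exposed to drug for 24 h at 35, 40 or 45°C, then formalin-fixed and stained with 1% crystal violet for 5 min, and OD read at 550 nm in quadruplicate.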

[15] = test system: Staphylococcus; test: Antimicrobial activity against Staphylococcus isolates biofilms assessed as change in optical density ratio of biofilms at 50 mg/litre at ambient temperature of 35 degC after 24 hrs relative to baseline; outline: as §3
[16] = test system: Staphylococcus; test: Antimicrobial activity against Staphylococcus isolates biofilms assessed as change in optical density ratio of biofilms at 500 mg/litre at ambient temperature of 35 degC after 24 hrs relative to baseline; outline: as §3
[17] = test system: Staphylococcus; test: Antimicrobial activity against Staphylococcus isolates biofilms assessed as change in optical density ratio of biofilms at 100 mg/litre at ambient temperature of 45 degC after 24 hrs relative to baseline; outline: as §3
[18] = test system: Staphylococcus; test: Antimicrobial activity against Staphylococcus isolates biofilms assessed as change in optical density ratio of biofilms at 100 mg/litre at ambient temperature of 40 degC after 24 hrs relative to baseline; outline: as §3
[19] = test system: Staphylococcus; test: Antimicrobial activity against Staphylococcus isolates biofilms assessed as decrease in bacterial load at 500 mg/litre at ambient temperature of 45 degC after 24 hrs relative to baseline; outline: as §2
[20] = test system: Staphylococcus; test: Antimicrobial activity against Staphylococcus isolates biofilms assessed as change in optical density ratio of biofilms at 50 mg/litre at ambient temperature of 45 degC after 24 hrs relative to baseline; outline: as §3
[21] = test system: Staphylococcus; test: Antimicrobial activity against Staphylococcus isolates biofilms assessed as change in optical density ratio of biofilms at 500 mg/litre at ambient temperature of 40 degC after 24 hrs relative to baseline; outline: as §3
[22] = test system: Staphylococcus; test: Antimicrobial activity against Staphylococcus isolates biofilms assessed as change in optical density ratio of biofilms at 50 mg/litre at ambient temperature of 40 degC after 24 hrs relative to baseline; outline: as §3
[23] = test system: Staphylococcus; test: Antimicrobial activity against Staphylococcus isolates biofilms assessed as decrease in bacterial load at 500 mg/litre at ambient temperature of 40 degC after 24 hrs relative to baseline; outline: as §2
[24] = test system: Staphylococcus; test: Antimicrobial activity against Staphylococcus isolates biofilms assessed as change in optical density ratio of biofilms at 100 mg/litre at ambient temperature of 35 degC after 24 hrs relative to baseline; outline: as §3

Row | MIC [1] | MIC [2] | MIC [3] | MIC [4] | MIC [8] | MIC [9] | MIC [10] | MIC [11] | SMILES | MIC [7] | also measured
1 | 0.5 µg/mL (≈ 0.309 µM) | 0.25 µg/mL (≈ 0.154 µM) | 0.25 µg/mL (≈ 0.154 µM) | 0.125 µg/mL (≈ 0.0771 µM) | 0.125 µg/mL (≈ 0.0771 µM) | 0.125 µg/mL (≈ 0.0771 µM) | 1 µg/mL (≈ 0.617 µM) | 0.125 µg/mL (≈ 0.0771 µM) | CCCCCCCCCC(=O)N[C@@H](Cc1c[nH]c2ccccc12)C(=O)N[C@H](CC(N)=O)C(=O)N[C@@H](CC(=O)O)C(=O)N[C@@H]1C(=O)NCC(=O)N[C@@H](CCCN)C(=O)N[C@@H](CC(=O)O)C(=O)N[C@H](C)C(=O)N[C@@H](CC(=O)O)C(=O)NCC(=O)N[C@H](CO)C(=O)N[C@@H]([C@H](C)CC(=O)O)C(=O)N[C@@H](CC(=O)c2ccccc2N)C(=O)O[C@@H]1C | 0.25 µg/mL (≈ 0.154 µM) | fold change (FC) [5]: 1.2; fold change (FC) [6]: 3.6; fold change (FC) [12]: 3.3; fold change (FC) [13]: 2
2 | 0.25 µg/mL (≈ 0.541 µM) | 0.5 µg/mL (≈ 1.08 µM) | 0.25 µg/mL (≈ 0.541 µM) | 0.5 µg/mL (≈ 1.08 µM) | 1 µg/mL (≈ 2.16 µM) | 0.25 µg/mL (≈ 0.541 µM) | 2 µg/mL (≈ 4.32 µM) | 1 µg/mL (≈ 2.16 µM) | Cn1nnnc1SCC1=C(C(=O)O)N2C(=O)[C@@H](NC(=O)[C@H](O)c3ccccc3)[C@H]2SC1 [CEFAMANDOLE] | 0.25 µg/mL (≈ 0.541 µM) | Ratio [14]: 0.65; Ratio [15]: 1.29; Ratio [16]: 1.27; Ratio [17]: 0.63; Ratio [18]: 1.06; fold change (FC) [19]: 2; Ratio [20]: 0.86; Ratio [21]: 0.62; Ratio [22]: 1.07; Activity [13]: inactive; fold change (FC) [23]: 2; Ratio [24]: 1.12
